Reference: ChEMBL document CHEMBL3244059, “Synthesis and pharmacological activity of a phosphate ester of delta8-tetrahydrocannabinol” (J Med Chem, 1978)
Activity calls are given as the source filed them. No cut-off for these calls is given here.

Experiments:
Mus musculus [1] = assay: Hypothermic activity in ddN mouse assessed as reduction of rectal temperature at 10 mg/kg, iv after 2 hrs; format: functional
Method in brief: (§1)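 Rectal temperature taken with a thermistor thermometer after iv tail-vein dosing at 10 or 20 mg/kg (1% Tween 80 suspension or saline solution). Room held at 23 ± 1 °C; time course followed up to 5 h. Decline reported as mean ± SE of eight mice.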

[2] = Drug metabolism in mouse liver homogenates assessed as compound hydrolysis at pH 5 after 15 mins by spectrophotometric analysis in presence of alkaline phosphatase; format: ADME, tissue-based; conditions: read-out: Drug metabolism
Method in brief: (§2)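 Substrate (1.5 μmol) incubated at 37 °C with mouse liver homogenate (equivalent to 0.1 g liver) in 0.1 M glycine buffer pH 9.6 or 0.1 M acetate buffer pH 5.0. Sampled at 15, 30 and 60 min. Percent hydrolysis given as mean of duplicate determinations.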

Mus musculus [3] = assay: Potentiation of thiopental-induced sleep in iv dosed ddN mouse assessed as loss of righting reflex after 60 mins administered with saline; format: functional
Method in brief: (§3)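 Pretreatment given iv (saline solution or 1% Tween 80 suspension; vehicle controls for each), followed 30 or 60 min later by thiopental 80 mg/kg iv. Sleep measured as loss of righting reflex. Potentiation counted positive when sleeping time exceeded twice the matching control. Eight mice per dose; ED50 with confidence limits.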

Mus musculus [4] = assay: Hypothermic activity in ddN mouse assessed as reduction of rectal temperature at 20 mg/kg, iv after 2 hrs; format: functional; method in brief: as §1
[5] = Drug metabolism in mouse liver homogenates assessed as compound hydrolysis at pH 9.6 after 60 mins by spectrophotometric analysis in presence of alkaline phosphatase; format: ADME, tissue-based; conditions: read-out: Drug metabolism; method in brief: as §2
[6] = Drug metabolism in mouse liver homogenates assessed as compound hydrolysis at pH 9.6 after 30 mins by spectrophotometric analysis in presence of alkaline phosphatase; format: ADME, tissue-based; conditions: read-out: Drug metabolism; method in brief: as §2
[7] = Drug metabolism in mouse liver homogenates assessed as compound hydrolysis at pH 9.6 after 15 mins by spectrophotometric analysis in presence of alkaline phosphatase; format: ADME, tissue-based; conditions: read-out: Drug metabolism; method in brief: as §2
[8] = Drug metabolism in mouse liver homogenates assessed as compound hydrolysis at pH 5 after 30 mins by spectrophotometric analysis in presence of alkaline phosphatase; format: ADME, tissue-based; conditions: read-out: Drug metabolism; method in brief: as §2
Mus musculus [9] = assay: Cataleptogenic activity in iv dosed ddN mouse assessed as induction of catalepsy after 60 mins by bar test; format: functional
Method in brief: (§4)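 Catalepsy scored by a modified simple bar test at 30 and 60 min after iv tail-vein injection (0.1 mL/10 g; 1% Tween 80 suspension or saline solution). Eight mice per dose; vehicle controls. ED50 with 95% confidence limits at peak time.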

Mus musculus [10] = assay: Cataleptogenic activity in iv dosed ddN mouse assessed as induction of catalepsy after 30 to 60 mins by bar test; format: functional; method in brief: as §4
[11] = Drug metabolism in mouse liver homogenates assessed as compound hydrolysis at pH 5 after 60 mins by spectrophotometric analysis in presence of alkaline phosphatase; format: ADME, tissue-based; conditions: read-out: Drug metabolism; method in brief: as §2
Mus musculus [12] = assay: Potentiation of thiopental-induced sleep in iv dosed ddN mouse assessed as loss of righting reflex after 30 to 60 mins; format: functional; method in brief: as §3
Mus musculus [13] = assay: Acute toxicity in ddN mouse assessed as mortality up to 160 mg/kg, iv after 24 hrs; format: organism-based; design: dose 160 mg/kg, route intravenous; conditions: in vivo
Method in brief: (§5)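 Mice dosed iv via tail vein, 0.1 mL/10 g body weight; parent compound as suspension in 1% Tween 80, phosphate as solution in saline. Eight animals per dose.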

Mus musculus [14] = assay: Hypothermic activity in ddN mouse assessed as reduction of rectal temperature at 20 mg/kg, iv after 1 hr; format: functional; method in brief: as §1
Mus musculus [15] = assay: Hypothermic activity in ddN mouse assessed as reduction of rectal temperature at 10 mg/kg, iv after 1 hr; format: functional; method in brief: as §1
[16] = Acute toxicity in iv dosed ddN mouse assessed as mortality after 24 hrs; format: organism-based; conditions: in vivo; method in brief: as §5
Mus musculus [17] = assay: Cataleptogenic activity in iv dosed ddN mouse assessed as induction of catalepsy after 30 mins by bar test; format: functional, organism-based; method in brief: as §4
Mus musculus [18] = assay: Potentiation of thiopental-induced sleep in iv dosed ddN mouse assessed as loss of righting reflex after 60 mins administered with 1% Tween-80; format: functional, organism-based; method in brief: as §3

Compound `CCCCCc1cc2c(c(OP(=O)([O-])[O-])c1)[C@@H]1CC(C)=CC[C@H]1C(C)(C)O2.[Na+].[Na+]` has a T (Mus musculus [1]) of 2.4 °C, a metabolised at 0.25 h [2] of 15.3% and an Activity (Mus musculus [3]) of 7%. It also gave a T (Mus musculus [4]) of 5 °C, a metabolised at 1 h [5] of 24.5% and a metabolised at 0.5 h [6] of 13.9%. The metabolised at 0.25 h [7] was 7.8%, the metabolised at 0.5 h [8] was 20.7% and the Activity (Mus musculus [9]) was 10%. The ED50 (Mus musculus [10]) was 37 mg/kg, the metabolised at 1 h [11] was 29.2% and the ED50 (Mus musculus [12]) was 17.5 mg/kg. The Activity (Mus musculus [13]) was “Non-toxic”.
With `O=[N+]([O-])c1ccc(OP(=O)(O)O)cc1` [p-NITROPHENYLPHOSPHATE] the metabolised at 0.25 h [2] was 88.9%, the metabolised at 1 h [5] was 73.6% and the metabolised at 0.5 h [6] was 36.4%. The metabolised at 0.25 h [7] was 21.5%, the metabolised at 0.5 h [8] was 96.7% and the metabolised at 1 h [11] was 97.7%.
`CCCCCc1cc(O)c2c(c1)OC(C)(C)[C@@H]1CC=C(C)C[C@@H]21` [DELTA-8-TETRAHYDROCANNABINOL] showed a T (Mus musculus [14]) of 4.8 °C, a T (Mus musculus [15]) of 3.8 °C and an ED50 (Mus musculus [10]) of 3.3 mg/kg. For the same compound, the LD50 at 24 h [16] was 27.5 mg/kg, the ED50 (Mus musculus [12]) was 1.2 mg/kg and the Activity (Mus musculus [17]) was “Active”. For the same compound, the Activity (Mus musculus [18]) was “Active”.
